Data reported in ChEMBL document CHEMBL4196132, “Alkaloids with Immunosuppressive Activity from the Bark of Pausinystalia yohimbe” (J Nat Prod, 2018).
Activity calls are given as the source filed them. The calls are words filed in the database; no cut-off is given here.

Assays:
Type in all cases: functional, cell-based
MCF7 = assay: Cytotoxicity against human MCF7 cells assessed as reduction in cell viability at 100 uM after 24 hrs by MTT assay
Outline: (§1)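 Human cancer lines grown in DMEM or RPMI-1640 with 10% FBS plus penicillin–streptomycin, 5% CO2, 37 °C. MTT read-out, viable-cell percentage measured at 490 nm. Doxorubicin hydrochloride as positive control.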

HepG2 = assay: Cytotoxicity against human HepG2 cells assessed as reduction in cell viability at 100 uM after 24 hrs by MTT assay; outline: as §1
HT-29 = assay: Cytotoxicity against human HT-29 cells assessed as reduction in cell viability at 100 uM after 24 hrs by MTT assay; outline: as §1
HeLa = assay: Cytotoxicity against human HeLa cells assessed as reduction in cell viability at 100 uM after 24 hrs by MTT assay; outline: as §1
B-cell line = assay: Immunosuppressive activity in C57BL/6 mouse B cells assessed as inhibition of LPS-induced cell proliferation by MTT assay; settings: C57BL/6, B-cell
Outline: (§2)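 Splenocytes from male C57BL/6 mice (6–8 weeks), red cells lysed, in RPMI 1640 with 10% FBS. 5 × 10^5 cells per well, 5% CO2, 37 °C, 24 h. Stimulated with ConA 5 μg/mL (T cells) or LPS 10 μg/mL (B cells). MTT added for 4 h, pellet dissolved in DMSO, read at 490 nm. CsA and MMF as positive controls.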

Murine T-cell line = assay: Immunosuppressive activity in C57BL/6 mouse T cells assessed as inhibition of ConA-induced cell proliferation by MTT assay; settings: C57BL/6, T-cell; outline: as §2

CC[C@@H]1C[N@@+]2([O-])CCc3c([nH]c4ccccc34)[C@@H]2C[C@@H]1/C(=C\OC)C(=O)OC
Activity (MCF7): inactive | Activity (HepG2): inactive | Activity (HT-29): inactive | Activity (HeLa): inactive

C=C[C@@H]1CN2CC[C@@]3(C(=O)Nc4ccccc43)[C@@H]2C[C@@H]1/C(=C\OC)C(=O)OC
Activity (MCF7): inactive | Activity (HepG2): inactive | Activity (HT-29): inactive | Activity (HeLa): inactive

C=C[C@H]1CN2CCc3c([nH]c4ccccc34)[C@@H]2C[C@@H]1/C(=C\OC)C(=O)OC
Activity (MCF7): inactive | IC50 (B-cell line): 13.5 µM | Activity (HepG2): inactive | IC50 (Murine T-cell line): 16.8 µM | Activity (HT-29): inactive | Activity (HeLa): inactive

CC[C@@H]1CN2CC[C@]3(C(=O)Nc4ccccc43)[C@@H]2C[C@@H]1/C(=C\OC)C(=O)OC
Activity (MCF7): inactive | Activity (HepG2): inactive | Activity (HT-29): inactive | Activity (HeLa): inactive

COC(=O)[C@H]1[C@H]2C[C@H]3c4[nH]c5ccccc5c4CCN3C[C@@H]2CC[C@@H]1O [CORYNANTHEINE]
Activity (MCF7): inactive | IC50 (B-cell line): 40.5 µM | Activity (HepG2): inactive | IC50 (Murine T-cell line): 27.6 µM | Activity (HT-29): inactive | Activity (HeLa): inactive

C=C[C@H]1C[N@+]2([O-])CCc3c([nH]c4ccccc34)[C@@H]2C[C@@H]1/C(=C\OC)C(=O)OC
Activity (MCF7): inactive | Activity (HepG2): inactive | Activity (HT-29): inactive | Activity (HeLa): inactive

CC[C@@H]1CN2CC[C@@]3(C(=O)Nc4ccccc43)[C@@H]2C[C@@H]1/C(=C\OC)C(=O)OC
Activity (MCF7): inactive | Activity (HepG2): inactive | Activity (HT-29): inactive | Activity (HeLa): inactive

C=C[C@H]1CN2CC[C@]3(C(=O)Nc4ccccc43)[C@@H]2C[C@@H]1/C(=C\OC)C(=O)OC
Activity (MCF7): inactive | Activity (HepG2): inactive | Activity (HT-29): inactive | Activity (HeLa): inactive

CC[C@@H]1CN2CCc3c([nH]c4ccccc34)C2=C2OC(=O)C(C(=O)OC)=C21
Activity (MCF7): inactive | Activity (HepG2): inactive | Activity (HT-29): inactive | Activity (HeLa): inactive

CC[C@H]1C[N@@+]2([O-])CCc3c([nH]c4ccccc34)[C@@H]2C[C@@H]1/C(=C\OC)C(=O)OC
Activity (MCF7): inactive | Activity (HepG2): inactive | Activity (HT-29): inactive | Activity (HeLa): inactive

C=C[C@H]1C[N@@+]2([O-])CCc3c([nH]c4ccccc34)[C@@H]2C[C@@H]1/C(=C\OC)C(=O)OC
Activity (MCF7): inactive | Activity (HepG2): inactive | Activity (HT-29): inactive | Activity (HeLa): inactive

CC[C@@H]1C[N@+]2([O-])CCc3c([nH]c4ccccc34)[C@@H]2C[C@@H]1/C(=C\OC)C(=O)OC
Activity (MCF7): inactive | Activity (HepG2): inactive | Activity (HT-29): inactive | Activity (HeLa): inactive

CC[C@H]1CN2CCc3c([nH]c4ccccc34)[C@@H]2C[C@@H]1/C(=C\OC)C(=O)OC (stereo in doubt; 13)
Activity (MCF7): inactive | Activity (HepG2): inactive | Activity (HT-29): inactive | Activity (HeLa): inactive

CC[C@@H]1CN2C=Cc3c([nH]c4ccccc34)C2=C2OC(=O)C(C=O)=C21
Activity (MCF7): inactive | Activity (HepG2): inactive | Activity (HT-29): inactive | Activity (HeLa): inactive

CC[C@H]1CN2CCc3c([nH]c4ccccc34)[C@@H]2C[C@@H]1/C(=C\OC)C(=O)OC (stereo in doubt; 14)
Activity (MCF7): inactive | Activity (HepG2): inactive | Activity (HT-29): inactive | Activity (HeLa): inactive

CC[C@@H]1CN2CCc3c([nH]c4ccccc34)[C@@H]2C[C@@H]1/C(=C\OC)C(=O)OC
Activity (MCF7): inactive | Activity (HepG2): inactive | Activity (HT-29): inactive | Activity (HeLa): inactive
